Data: ChEMBL document CHEMBL1125323, “Potent V2/V1a vasopressin antagonists with C-terminal ethylenediamine-linked retro-amino acids” (J Med Chem, 1992)

What was measured:
Vasopressin receptor [1] = target: T1, Vasopressin receptor (Rattus norvegicus, UniProt P48974+P30560+Q00788); assay: Antiantidiuretic potency in terms of negative logarithm of the effective doses divided by the estimated volume of distribution; assay type: functional, Urine
How it was run: (§1)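 Water-loaded rats under ethanol anesthesia; urine flow followed. USP posterior pituitary reference standard as agonist, all injections intravenous. Effective dose (nmol/kg) is the antagonist dose reducing the response to 2x units of agonist to that of x units alone, interpolated on a log scale between bracketing doses. pA2 = negative log of ED divided by assumed distribution volume 67 mL/kg.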

Vasopressin receptor [2] = target: T1, Vasopressin receptor; assay: Antivasopressor potency in terms of negative logarithm of the effective doses divided by the estimated volume of distribution; assay type: functional
How it was run: (§2)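 Rats anesthetized with urethane, pretreated with phenoxybenzamine; blood pressure responses recorded. USP posterior pituitary reference standard as agonist, given intravenously with antagonist. ED (nmol/kg) is the antagonist dose at which 2x units of agonist match the response to x units without antagonist, log-interpolated from doses above and below. In vivo pA2 uses assumed distribution volume 67 mL/kg.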

[3] = target: T2, Vasopressin receptor (Rattus norvegicus) (UniProt P48974+P30560+Q00788); assay: Antiantidiuretic potency in terms of measuring changes in urine flow in water-loaded rats under ethanol anesthesia; assay type: functional; how it was run: as §1
[4] = target: T2, Vasopressin receptor (Rattus norvegicus); assay: Antivasopressor potency in terms of blood pressure response in rats anesthetized with urethane and pretreated with phenoxybenzamine; assay type: functional; how it was run: as §2

Compound	pA2 (Vasopressin receptor [1])	pA2 (Vasopressin receptor [2])	ED [3] [nM/kg]	ED [4] [nM/kg]
CCOc1ccc(C[C@H]2NC(=O)CC3(CCCCC3)SSC[C@H](C(=O)N3CCCC3C(=O)N[C@@H](CCCN=C(N)N)C(=O)NCCNC(=O)[C@H](N)CCCN=C(N)N)NC(=O)[C@@H](CC(N)=O)NC(=O)[C@H]([C@H](C)CC)NC(=O)[C@@H](Cc3ccccc3)NC2=O)cc1 (stereo partly drawn)			0.57	0.36
CCOc1ccc(C[C@H]2NC(=O)CC3(CCCCC3)SSC[C@@H](C(=O)N3CCC[C@H]3C(=O)NCCNC(=O)[C@H](N)CCCN)NC(=O)[C@H](CC(N)=O)NC(=O)[C@H](C(C)C)NC(=O)[C@H](Cc3ccccc3)NC2=O)cc1	7.92	7.86		
CCOc1ccc(C[C@H]2NC(=O)CC3(CCCCC3)SSC[C@H](C(=O)N[C@H](CCCN=C(N)N)C(=O)NCC(N)=O)NC(=O)[C@@H](CC(N)=O)NC(=O)[C@H](C(C)C)NC(=O)[C@@H](Cc3ccccc3)NC2=O)cc1			1.1	0.56
CCOc1ccc(C[C@H]2NC(=O)CC3(CCCCC3)SSC[C@H](C(=O)NCCN)NC(=O)[C@@H](CC(N)=O)NC(=O)[C@H](C(C)C)NC(=O)[C@@H](Cc3ccccc3)NC2=O)cc1			5.7	0.47
CC[C@H](C)[C@H]1NC(=O)CC2(CCCCC2)SSC[C@H](C(=O)NCCNC(=O)C(N)CCCN=C(N)N)NC(=O)[C@@H](CC(N)=O)NC(=O)[C@H](C(C)C)NC(=O)[C@@H](Cc2ccccc2)NC1=O (stereo partly drawn)			100	47
CCOc1ccc(C[C@H]2NC(=O)CC3(CCCCC3)SSC[C@@H](C(=O)N[C@@H](CCCN=C(N)N)C(=O)NCC(=O)NCCN)NC(=O)[C@H](CC(N)=O)NC(=O)[C@H](C(C)C)NC(=O)[C@H](Cc3ccccc3)NC2=O)cc1	8.03	8.05		
CCOc1ccc(C[C@H]2NC(=O)CC3(CCCCC3)SSC[C@H](C(=O)N3CCCC3C(=O)NCCNC(=O)[C@@H](N)CCCCN)NC(=O)[C@@H](CC(N)=O)NC(=O)[C@H](C(C)C)NC(=O)[C@@H](Cc3ccccc3)NC2=O)cc1 (stereo partly drawn)			1.2	0.57
CCOc1ccc(C[C@H]2NC(=O)CC3(CCCCC3)SSC[C@H](C(=O)N[C@H](CCCN=C(N)N)C(=O)NCC(=O)NCCN)NC(=O)[C@@H](CC(N)=O)NC(=O)[C@H](C(C)C)NC(=O)[C@@H](Cc3ccccc3)NC2=O)cc1			0.65	0.59
CCOc1ccc(C[C@H]2NC(=O)CC3(CCCCC3)SSC[C@@H](C(=O)NCCNC(=O)CN)NC(=O)[C@H](CC(N)=O)NC(=O)[C@H](C(C)C)NC(=O)[C@H](Cc3ccccc3)NC2=O)cc1	6.59	7.61		
CCOc1ccc(C[C@H]2NC(=O)CC3(CCCCC3)SSC[C@@H](C(=O)N3CCC[C@H]3C(=O)N[C@@H](CCCN=C(N)N)C(=O)NCCNC(=O)[C@@H](N)CCCN=C(N)N)NC(=O)[C@H](CC(N)=O)NC(=O)[C@H](C(C)C)NC(=O)[C@H](Cc3ccccc3)NC2=O)cc1	7.68	8.15		
CCOc1ccc(C[C@H]2NC(=O)CC3(CCCCC3)SSC[C@@H](C(=O)N3CCC[C@H]3C(=O)N[C@@H](CCCN=C(N)N)C(=O)NCCNC(=O)[C@@H](N)CCCN=C(N)N)NC(=O)[C@H](CC(N)=O)NC(=O)[C@H]([C@@H](C)CC)NC(=O)[C@H](Cc3ccccc3)NC2=O)cc1	8.1	8.27		
CC(C)C[C@H]1NC(=O)CC2(CCCCC2)SSC[C@H](C(=O)NCCNC(=O)C(N)CCCN=C(N)N)NC(=O)[C@@H](CC(N)=O)NC(=O)[C@H](C(C)C)NC(=O)[C@@H](Cc2ccccc2)NC1=O (stereo partly drawn)			> 234	58
CC[C@@H](C)[C@H]1NC(=O)CC2(CCCCC2)SSC[C@@H](C(=O)NCCNC(=O)[C@@H](N)CCCN=C(N)N)NC(=O)[C@H](CC(N)=O)NC(=O)[C@H](C(C)C)NC(=O)[C@H](Cc2ccccc2)NC1=O	5.8	6.16		
CCOc1ccc(C[C@H]2NC(=O)CC3(CCCCC3)SSC[C@@H](C(=O)N3CCC[C@H]3C(=O)NCCNC(=O)[C@H](N)CCCCN)NC(=O)[C@H](CC(N)=O)NC(=O)[C@H](C(C)C)NC(=O)[C@H](Cc3ccccc3)NC2=O)cc1	7.78	8.08		
CCOc1ccc(C[C@H]2NC(=O)CC3(CCCCC3)SSC[C@H](C(=O)N3CCCC3C(=O)N[C@H](CCCN=C(N)N)C(=O)NCCNC(=O)[C@H](N)CCCN=C(N)N)NC(=O)[C@@H](CC(N)=O)NC(=O)[C@H](C(C)C)NC(=O)[C@@H](Cc3ccccc3)NC2=O)cc1 (stereo partly drawn)			1.4	0.51
CCOc1ccc(C[C@H]2NC(=O)CC3(CCCCC3)SSC[C@H](C(=O)N[C@H](CCCN=C(N)N)C(=O)NCC(=O)NCCNC(=O)[C@H](N)CCCN=C(N)N)NC(=O)[C@@H](CC(N)=O)NC(=O)[C@H](C(C)C)NC(=O)[C@@H](Cc3ccccc3)NC2=O)cc1			0.91	0.73
CC(C)C[C@H]1NC(=O)CC2(CCCCC2)SSC[C@@H](C(=O)NCCNC(=O)[C@@H](N)CCCN=C(N)N)NC(=O)[C@H](CC(N)=O)NC(=O)[C@H](C(C)C)NC(=O)[C@H](Cc2ccccc2)NC1=O	< 5.5	6.08		
CCOc1ccc(C[C@H]2NC(=O)CC3(CCCCC3)SSC[C@H](C(=O)NCCNC(=O)CN)NC(=O)[C@@H](CC(N)=O)NC(=O)[C@H](C(C)C)NC(=O)[C@@H](Cc3ccccc3)NC2=O)cc1			18	1.66
CCOc1ccc(C[C@H]2NC(=O)CC3(CCCCC3)SSC[C@H](C(=O)N3CCCC3C(=O)NCCNC(=O)[C@@H](N)CCCN)NC(=O)[C@@H](CC(N)=O)NC(=O)[C@H](C(C)C)NC(=O)[C@@H](Cc3ccccc3)NC2=O)cc1 (stereo partly drawn)			0.82	0.95

More lines, main results first:

pA2 (Vasopressin receptor [1])	pA2 (Vasopressin receptor [2])	ED [3] [nM/kg]	Compound	ED [4] [nM/kg]
7.24	8.06		CCOc1ccc(C[C@H]2NC(=O)CC3(CCCCC3)SSC[C@@H](C(=O)NCCNC(=O)[C@H](N)CCCN)NC(=O)[C@H](CC(N)=O)NC(=O)[C@H](C(C)C)NC(=O)[C@H](Cc3ccccc3)NC2=O)cc1	
		4	CCOc1ccc(C[C@H]2NC(=O)CC3(CCCCC3)SSC[C@H](C(=O)NCCNC(=O)[C@@H](N)CCCN)NC(=O)[C@@H](CC(N)=O)NC(=O)[C@H](C(C)C)NC(=O)[C@@H](Cc3ccccc3)NC2=O)cc1	0.59
		0.83	CCOc1ccc(C[C@H]2NC(=O)CC3(CCCCC3)SSC[C@H](C(=O)NCCNC(=O)[C@@H](N)CCCN=C(N)N)NC(=O)[C@@H](CC(N)=O)NC(=O)[C@H](C(C)C)NC(=O)[C@@H](Cc3ccccc3)NC2=O)cc1	0.47
7.54	7.95		CCOc1ccc(C[C@H]2NC(=O)CC3(CCCCC3)SSC[C@@H](C(=O)NCCNC(=O)[C@@H](N)CCCN=C(N)N)NC(=O)[C@H](CC(N)=O)NC(=O)[C@H](C(C)C)NC(=O)[C@H](Cc3ccccc3)NC2=O)cc1	
6.39	7.97		CCOc1ccc(C[C@@H]2NC(=O)CC3(CCCCC3)SSC[C@@H](C(=O)NCCNC(=O)[C@@H](N)CCCN=C(N)N)NC(=O)[C@H](CC(N)=O)NC(=O)[C@H](C(C)C)NC(=O)[C@H](Cc3ccccc3)NC2=O)cc1	
		0.81	CCOc1ccc(C[C@H]2NC(=O)CC3(CCCCC3)SSC[C@H](C(=O)N3CCCC3C(=O)NCCNC(=O)[C@@H](N)CCCN=C(N)N)NC(=O)[C@@H](CC(N)=O)NC(=O)[C@H](C(C)C)NC(=O)[C@@H](Cc3ccccc3)NC2=O)cc1 (stereo partly drawn)	0.48
		27	CCOc1ccc(C[C@@H]2NC(=O)CC3(CCCCC3)SSC[C@H](C(=O)NCCNC(=O)C(N)CCCN=C(N)N)NC(=O)[C@@H](CC(N)=O)NC(=O)[C@H](C(C)C)NC(=O)[C@@H](Cc3ccccc3)NC2=O)cc1 (stereo partly drawn)	0.76
		1.2	CCOc1ccc(C[C@H]2NC(=O)CC3(CCCCC3)SSC[C@H](C(=O)NCCNC(=O)[C@H](N)CCCCN)NC(=O)[C@@H](CC(N)=O)NC(=O)[C@H](C(C)C)NC(=O)[C@@H](Cc3ccccc3)NC2=O)cc1	0.82
		1.9	CCOc1ccc(C[C@H]2NC(=O)CC3(CCCCC3)SSC[C@H](C(=O)NCCNC(=O)[C@H](N)CCCN)NC(=O)[C@@H](CC(N)=O)NC(=O)[C@H](C(C)C)NC(=O)[C@@H](Cc3ccccc3)NC2=O)cc1	1.06
		2.1	CCOc1ccc(C[C@H]2NC(=O)CC3(CCCCC3)SSC[C@H](C(=O)NCCNC(=O)C(N)CCCN=C(N)N)NC(=O)[C@@H](CC(N)=O)NC(=O)[C@H](C(C)C)NC(=O)[C@@H](Cc3ccccc3)NC2=O)cc1 (stereo partly drawn)	0.75
7.92	8.15		CCOc1ccc(C[C@H]2NC(=O)CC3(CCCCC3)SSC[C@@H](C(=O)N3CCC[C@H]3C(=O)NCCNC(=O)[C@H](N)CCCN=C(N)N)NC(=O)[C@H](CC(N)=O)NC(=O)[C@H](C(C)C)NC(=O)[C@H](Cc3ccccc3)NC2=O)cc1	
7.82	8.09		CCOc1ccc(C[C@H]2NC(=O)CC3(CCCCC3)SSC[C@@H](C(=O)N[C@@H](CCCN=C(N)N)C(=O)NCC(N)=O)NC(=O)[C@H](CC(N)=O)NC(=O)[C@H](C(C)C)NC(=O)[C@H](Cc3ccccc3)NC2=O)cc1	
7.76	7.92		CCOc1ccc(C[C@H]2NC(=O)CC3(CCCCC3)SSC[C@@H](C(=O)NCCNC(=O)[C@H](N)CCCCN)NC(=O)[C@H](CC(N)=O)NC(=O)[C@H](C(C)C)NC(=O)[C@H](Cc3ccccc3)NC2=O)cc1	
		1.8	CCOc1ccc(C[C@H]2NC(=O)CC3(CCCCC3)SSC[C@H](C(=O)NCCNC(=O)[C@@H](CCCN=C(N)N)NC(=O)[C@H](N)CCCN=C(N)N)NC(=O)[C@@H](CC(N)=O)NC(=O)[C@H](C(C)C)NC(=O)[C@@H](Cc3ccccc3)NC2=O)cc1	0.86
		8.4	CC(C)[C@@H]1NC(=O)[C@@H](Cc2ccccc2)NC(=O)[C@@H](Cc2ccccc2)NC(=O)CC2(CCCCC2)SSC[C@H](C(=O)NCCNC(=O)C(N)CCCN=C(N)N)NC(=O)[C@@H](CC(N)=O)NC1=O (stereo partly drawn)	1.7
